Experimental data as given in PubChem BioAssay AID651943 (The Scripps Research Institute Molecular Screening Center, 2012).
The source made the active and inactive calls.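 The calls were made as follows: active = bacterial viability inhibition with half-maximal concentration IC50 at or below 10 µM; inactive = the rest.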

System: E. coli V66 growth, OD600 absorbance, 18 h
Experiment: E. coli V66 viability reduction – absorbance, dose response, round 2, counter-screen for AddAB helicase-nuclease inhibitor project, late-stage follow-up (AID 651943)
Procedure, shortened: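 Assay system: uninfected E. coli strain V66, RecBCD+; Medium: cation-adjusted Mueller Hinton broth, 0.1% glycerol; Incubation: 18 h bacterial growth with compound at 37 °C; Signal: OD600 absorbance; Dosing: 10 concentrations, 1:3 steps, highest 118.6 µM.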

Row | Compound | IC50
1 | CCn1cc(C(=O)O)c(=O)c2cnc(N3CCN(C(=S)Nc4cccc(C(F)(F)F)c4)CC3)nc21 | 34.4 µM (inactive)
2 | CCn1cc(C(=O)O)c(=O)c2cnc(N3CCN(C(=S)NCc4ccccc4)CC3)nc21 | > 119 µM (inactive)
3 | CCn1cc(C(=O)O)c(=O)c2cnc(N3CCN(C(=S)Nc4ccc(Cl)cc4)CC3)nc21 | > 39.5 µM (inactive)
4 | CCn1cc(C(=O)O)c(=O)c2cnc(N3CCN(C(=S)Nc4ccccc4OC)CC3)nc21 | > 119 µM (inactive)
5 | CCn1cc(C(=O)O)c(=O)c2cnc(N3CCN(C(=S)NC(=O)c4cccc(C)c4)CC3)nc21 | > 39.5 µM (inactive)
6 | CCn1cc(C(=O)O)c(=O)c2cnc(N3CCN(C(=S)Nc4ccccc4F)CC3)nc21 | > 119 µM (inactive)
